Test results reported in ChEMBL document CHEMBL4665671 (ACS Med Chem Lett, 2019).
In brackets after ≈: the same amount, converted by molar mass. Activity calls are given as the source filed them. No cut-off for these calls is given here.

Assays:
OVCAR-3 [1] = assay: Antitumor activity against human OVCAR-3 cells xenografted in BALB/c nude mouse assessed as tumor growth inhibition at 6.3 mg/kg, po qd administered for 28 days starting from day 17 post inoculation and measured on day 45; type: functional, organism-based; conditions: time 28.0 day
Procedure, shortened: (§1)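 BALB/c nude mice inoculated subcutaneously with 5 × 10^6 OVCAR-3 cells on day 0. From day 17, dosed orally once daily for 28 days; controls received vehicle QD. Tumor size tracked over time, tumor weight taken at day 45, body weight recorded at set time points. n = 8, mean ± SEM; two-way ANOVA with Bonferroni or Dunnett's correction.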

[2] = Clearance in human cryopreserved hepatocytes assessed per 10^6 cells at 2.5 uM measured up to 90 mins by LC-MS/MS analysis; type: ADME, cell-based, Hepatocyte; conditions: 1.5 h
Procedure, shortened: (§2)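 Cultured rat, mouse, dog and human hepatocytes were incubated with compound. Clearance and half-life were measured. Each experiment was run with n = 3.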

[3] = molecular target: T1, Serine/threonine-protein kinase mTOR (Homo sapiens, UniProt P42345); assay: Displacement of alexa fluor 647-labeled kinase tracer 314 from recombinant human N-terminal GST-fused mTOR (1360 to 2549 residues) expressed in baculovirus expression system by TR-FRET assay relative to parent compound
[4] = Toxicity in BALB/c nude mouse xenografted with human OVCAR3 cells assessed as effect on body weight at 6.3 mg/kg, po qd administered for 28 days starting from day 17 post inoculation; type: organism-based; conditions: in vivo, 672 h, time 28 day; procedure, shortened: as §1
[5] = Permeability of the compound in PBS at pH 7.4 incubated for 2 hrs under shaking condition by PAMPA; type: ADME; conditions: pH 7.4, 2 h
[6] = Half life in mouse cryopreserved hepatocytes at 2.5 uM measured up to 90 mins by LC-MS/MS analysis; type: ADME, cell-based, Hepatocyte; conditions: 1.5 h; procedure, shortened: as §2
mTORC1 = mTORC1 (Homo sapiens, UniProt P42345); assay: Inhibition of mTORC1 in human A2058 cells assessed as reduction in ribosomal protein S6 phosphorylation at Ser235/236 residues incubated for 1 hr by Western blot analysis; type: cell-based
[7] = Thermodynamic solubility of the compound in buffer at pH 1.2 to 6.8 incubated for 24 hrs under agitation condition by shake flask method; type: physicochemical; conditions: read-out: Therm_solubility
OVCAR-3 [8] = assay: Antitumor activity against human OVCAR-3 cells xenografted in BALB/c nude mouse assessed as effect on tumor size at 6.3 mg/kg, po qd administered for 28 days starting from day 17 post inoculation and measured on day 45 (reference value: 1031 mm3); conditions: time 28 day
[9] = Clearance in dog cryopreserved hepatocytes assessed per 10^6 cells at 2.5 uM measured up to 90 mins by LC-MS/MS analysis; type: ADME, cell-based, Canis lupus familiaris, Hepatocyte; conditions: 1.5 h; procedure, shortened: as §2
[10] = Half life in dog cryopreserved hepatocytes at 2.5 uM measured up to 90 mins by LC-MS/MS analysis; type: ADME, cell-based, Canis lupus familiaris, Hepatocyte; conditions: 1.5 h; procedure, shortened: as §2
[11] = Cmax in C57BL/6J mouse plasma at 10 mg/kg, po after 1 hr by UHPLC-MS analysis; type: ADME, organism-based; parameters: route oral, dose 10 mg/kg, time 1 hrs; conditions: in vivo
Procedure, shortened: (§3)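 Male C57BL/6J mice, single oral dose 10 mg/kg. Compound extracted from plasma, brain and thigh muscle at set time points over 8 h and quantified by LC–MS. n = 3, mean per time point.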

[12] = Half life in human cryopreserved hepatocytes at 2.5 uM measured up to 90 mins by LC-MS/MS analysis; type: ADME, cell-based, Hepatocyte; conditions: 1.5 h; procedure, shortened: as §2
[13] = Toxicity in po dosed Wistar male rat assessed as NOAEL administered via gavage for 14 consecutive days; type: organism-based; conditions: in vivo, time 14 day
Procedure, shortened: (§4)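 14-day pilot toxicokinetic study in Wistar rats (males and females assessed separately) and beagle dogs. NOAEL was set in mg/kg/day.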

[14] = Thermodynamic solubility of the compound in buffer at pH 1.2 incubated for 24 hrs under agitation condition by shake flask method; type: physicochemical; conditions: read-out: Therm_solubility
[15] = Toxicity in BALB/c nude mouse xenografted with human OVCAR3 cells assessed as maximum tolerated dose; conditions: in vivo
[16] = AUC (0 to 8 hrs) in C57BL/6J mouse thigh muscle at 10 mg/kg, po by UHPLC-MS analysis; type: ADME, organism-based; parameters: time < 8 hr, route oral, dose 10 mg/kg; conditions: in vivo; procedure, shortened: as §3
[17] = Half life in C57BL/6J mouse thigh muscle at 10 mg/kg, po by UHPLC-MS analysis; type: ADME, organism-based; procedure, shortened: as §3
Cytochrome P450 3A4 = Cytochrome P450 3A4 (Homo sapiens, UniProt P08684); assay: Inhibition of CYP3A4 (unknown origin) by fluorescence assay; type: ADME
Cytochrome P450 3A4, sequence (P08684 whole entry): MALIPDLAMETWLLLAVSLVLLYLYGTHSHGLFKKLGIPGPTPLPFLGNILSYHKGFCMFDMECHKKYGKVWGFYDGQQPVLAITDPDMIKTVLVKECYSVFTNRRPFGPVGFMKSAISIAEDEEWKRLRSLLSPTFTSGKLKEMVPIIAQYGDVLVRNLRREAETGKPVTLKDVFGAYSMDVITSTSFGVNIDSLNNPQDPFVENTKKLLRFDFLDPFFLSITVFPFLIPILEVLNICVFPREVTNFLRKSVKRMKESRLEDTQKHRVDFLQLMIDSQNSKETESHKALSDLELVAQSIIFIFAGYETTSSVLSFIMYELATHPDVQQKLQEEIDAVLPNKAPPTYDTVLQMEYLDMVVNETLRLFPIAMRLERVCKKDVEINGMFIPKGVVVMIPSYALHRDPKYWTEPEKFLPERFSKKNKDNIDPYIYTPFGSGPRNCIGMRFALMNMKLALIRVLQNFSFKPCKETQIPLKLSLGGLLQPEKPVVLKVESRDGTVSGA

[18] = Clearance in mouse cryopreserved hepatocytes assessed per 10^6 cells at 2.5 uM measured up to 90 mins by LC-MS/MS analysis; type: ADME, cell-based, Hepatocyte; conditions: 1.5 h; procedure, shortened: as §2
Cytochrome P450 2D6 = Cytochrome P450 2D6 (Homo sapiens, UniProt P10635); assay: Inhibition of CYP2D6 (unknown origin) by fluorescence assay; type: ADME
Cytochrome P450 2D6, sequence (P10635 whole entry): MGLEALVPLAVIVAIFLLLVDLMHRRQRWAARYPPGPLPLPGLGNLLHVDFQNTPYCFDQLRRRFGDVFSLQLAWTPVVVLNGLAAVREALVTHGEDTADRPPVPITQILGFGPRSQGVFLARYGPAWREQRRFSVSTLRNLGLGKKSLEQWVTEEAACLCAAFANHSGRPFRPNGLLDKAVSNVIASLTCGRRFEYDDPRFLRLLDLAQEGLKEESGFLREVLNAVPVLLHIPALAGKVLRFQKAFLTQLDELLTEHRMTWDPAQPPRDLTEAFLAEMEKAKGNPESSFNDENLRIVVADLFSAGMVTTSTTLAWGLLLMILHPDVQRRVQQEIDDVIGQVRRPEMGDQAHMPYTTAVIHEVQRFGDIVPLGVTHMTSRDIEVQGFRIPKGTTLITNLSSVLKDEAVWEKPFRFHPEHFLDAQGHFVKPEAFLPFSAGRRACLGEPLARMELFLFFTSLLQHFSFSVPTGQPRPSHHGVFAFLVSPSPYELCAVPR

[19] = Cmax in C57BL/6J mouse brain at 10 mg/kg, po after 30 mins by UHPLC-MS analysis; type: ADME, organism-based; parameters: route oral, dose 10 mg/kg, time 30 min; procedure, shortened: as §3
[20] = Half life in C57BL/6J mouse brain at 10 mg/kg, po by UHPLC-MS analysis; type: ADME, organism-based; procedure, shortened: as §3
[21] = Clearance in C57BL/6J mouse plasma at 10 mg/kg, po by UHPLC-MS analysis; type: ADME, organism-based
Procedure, shortened: (§5)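 Male C57BL/6J mice given a single oral 10 mg/kg dose. Plasma, brain and thigh muscle sampled at set times up to 8 h. Compound extracted from each tissue and quantified by LC–MS. n = 3, mean per time point.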

[22] = Clearance in rat cryopreserved hepatocytes assessed per 10^6 cells at 2.5 uM measured up to 90 mins by LC-MS/MS analysis; type: ADME, cell-based, Hepatocyte; conditions: 1.5 h; procedure, shortened: as §2
Mus musculus [23] = assay: Increase in insulin level in C57BL/6J mouse plasma at 10 mg/kg, po measured after 2 hrs by UV/Vis spectrometry analysis; type: functional, organism-based
Procedure, shortened: (§6)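 Male C57BL/6J mice given a single oral 10 mg/kg dose. Plasma glucose and insulin levels followed over time after dosing. Mean ± SEM.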

[24] = AUC (0 to 8 hrs) in C57BL/6J mouse brain at 10 mg/kg, po by UHPLC-MS analysis; type: ADME, organism-based; parameters: time < 8 hr, route oral, dose 10 mg/kg; conditions: in vivo; procedure, shortened: as §3
[25] = Tmax in C57BL/6J mouse thigh muscle at 10 mg/kg, po by UHPLC-MS analysis; type: ADME, organism-based; procedure, shortened: as §3
[26] = Tmax in C57BL/6J mouse brain at 10 mg/kg, po by UHPLC-MS analysis; type: ADME, organism-based; procedure, shortened: as §3
[27] = Toxicity in po dosed Beagle dog assessed as NOAEL administered via gavage for 14 consecutive days; type: organism-based, Canis lupus familiaris; conditions: in vivo, time 14 day; procedure, shortened: as §4
Cytochrome P450 1A2 = molecular target: T2, Cytochrome P450 1A2 (Homo sapiens, UniProt P05177); assay: Inhibition of CYP1A2 (unknown origin) by fluorescence assay; type: ADME
T2 sequence (P05177 whole entry): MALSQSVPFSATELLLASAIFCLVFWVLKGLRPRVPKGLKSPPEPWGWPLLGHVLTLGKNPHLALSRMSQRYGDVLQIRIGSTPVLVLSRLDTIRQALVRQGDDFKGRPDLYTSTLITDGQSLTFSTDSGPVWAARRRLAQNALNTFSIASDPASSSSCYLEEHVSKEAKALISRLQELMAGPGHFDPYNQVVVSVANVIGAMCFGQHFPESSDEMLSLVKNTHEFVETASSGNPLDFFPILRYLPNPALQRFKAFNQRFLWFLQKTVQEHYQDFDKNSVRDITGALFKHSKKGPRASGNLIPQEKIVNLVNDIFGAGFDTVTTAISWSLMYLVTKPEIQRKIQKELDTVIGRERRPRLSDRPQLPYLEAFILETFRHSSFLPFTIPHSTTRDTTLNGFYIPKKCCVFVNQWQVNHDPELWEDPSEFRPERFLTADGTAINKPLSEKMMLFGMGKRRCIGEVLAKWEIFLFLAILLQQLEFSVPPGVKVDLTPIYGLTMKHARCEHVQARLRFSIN

mTORC2 = mTORC2 (Homo sapiens, UniProt P42345); assay: Inhibition of mTORC2 in human A2058 cells assessed as reduction in PKB phosphorylation at S473 residue incubated for 1 hr by Western blot analysis; type: cell-based
[28] = Toxicity in po dosed Wistar female rat assessed as NOAEL administered via gavage for 14 consecutive days; type: organism-based; conditions: in vivo, time 14 day; procedure, shortened: as §4
[29] = AUC (0 to 8 hrs) in C57BL/6J mouse plasma at 10 mg/kg, po by UHPLC-MS analysis; type: ADME, organism-based; parameters: time < 8 hr, route oral, dose 10 mg/kg; conditions: in vivo; procedure, shortened: as §3
[30] = Ratio of drug level in brain to plasma in C57BL/6J mouse at 10 mg/kg, po by UHPLC-MS analysis; type: ADME, organism-based; conditions: brain and plasma, read-out: BPR; procedure, shortened: as §5
[31] = molecular target: T1, Serine/threonine-protein kinase mTOR; assay: Displacement of alexa fluor 647-labeled kinase tracer 314 from recombinant human N-terminal GST-fused mTOR (1360 to 2549 residues) expressed in baculovirus expression system by TR-FRET assay
Mus musculus [32] = assay: Increase in glucose level in C57BL/6J mouse plasma at 10 mg/kg, po measured after 2 hrs by UV/Vis spectrometry analysis; type: functional, organism-based; procedure, shortened: as §6
[33] = Cmax in C57BL/6J mouse thigh muscle at 10 mg/kg, po after 30 mins by UHPLC-MS analysis; type: ADME, organism-based; parameters: route oral, time 30 min, dose 10 mg/kg; procedure, shortened: as §3
[34] = Half life in C57BL/6J mouse plasma at 10 mg/kg, po by UHPLC-MS analysis; type: ADME, organism-based; procedure, shortened: as §3
Cytochrome P450 2C19 = Cytochrome P450 2C19 (Homo sapiens, UniProt P33261); assay: Inhibition of CYP2C19 (unknown origin) by fluorescence assay; type: ADME
Cytochrome P450 2C19, sequence (P33261 whole entry): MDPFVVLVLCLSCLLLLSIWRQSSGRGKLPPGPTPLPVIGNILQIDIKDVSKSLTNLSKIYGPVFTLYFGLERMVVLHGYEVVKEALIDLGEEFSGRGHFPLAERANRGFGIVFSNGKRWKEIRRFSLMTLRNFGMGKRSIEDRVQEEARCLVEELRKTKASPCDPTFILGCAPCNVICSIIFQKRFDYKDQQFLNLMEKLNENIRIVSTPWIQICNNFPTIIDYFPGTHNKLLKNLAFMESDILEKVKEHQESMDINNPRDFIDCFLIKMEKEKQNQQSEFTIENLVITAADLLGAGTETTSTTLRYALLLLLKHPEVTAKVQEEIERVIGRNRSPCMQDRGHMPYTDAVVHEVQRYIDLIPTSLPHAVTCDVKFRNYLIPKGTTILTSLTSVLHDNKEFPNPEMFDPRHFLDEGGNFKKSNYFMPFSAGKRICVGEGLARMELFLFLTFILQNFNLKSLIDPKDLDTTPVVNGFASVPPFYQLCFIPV

[35] = Tmax in C57BL/6J mouse plasma at 10 mg/kg, po by UHPLC-MS analysis; type: ADME, organism-based; procedure, shortened: as §3
[36] = Half life in rat cryopreserved hepatocytes at 2.5 uM measured up to 90 mins by LC-MS/MS analysis; type: ADME, cell-based, Hepatocyte; conditions: 1.5 h; procedure, shortened: as §2
[37] = molecular target: Phosphatidylinositol 4,5-bisphosphate 3-kinase catalytic subunit alpha isoform (Homo sapiens, UniProt P42336); assay: Displacement of alexa fluor 647-labeled kinase tracer 314 from recombinant N-terminal His6-tagged p110alpha (unknown origin) by TR-FRET assay
Phosphatidylinositol 4,5-bisphosphate 3-kinase catalytic subunit alpha isoform, sequence (P42336 whole entry, canonical isoform): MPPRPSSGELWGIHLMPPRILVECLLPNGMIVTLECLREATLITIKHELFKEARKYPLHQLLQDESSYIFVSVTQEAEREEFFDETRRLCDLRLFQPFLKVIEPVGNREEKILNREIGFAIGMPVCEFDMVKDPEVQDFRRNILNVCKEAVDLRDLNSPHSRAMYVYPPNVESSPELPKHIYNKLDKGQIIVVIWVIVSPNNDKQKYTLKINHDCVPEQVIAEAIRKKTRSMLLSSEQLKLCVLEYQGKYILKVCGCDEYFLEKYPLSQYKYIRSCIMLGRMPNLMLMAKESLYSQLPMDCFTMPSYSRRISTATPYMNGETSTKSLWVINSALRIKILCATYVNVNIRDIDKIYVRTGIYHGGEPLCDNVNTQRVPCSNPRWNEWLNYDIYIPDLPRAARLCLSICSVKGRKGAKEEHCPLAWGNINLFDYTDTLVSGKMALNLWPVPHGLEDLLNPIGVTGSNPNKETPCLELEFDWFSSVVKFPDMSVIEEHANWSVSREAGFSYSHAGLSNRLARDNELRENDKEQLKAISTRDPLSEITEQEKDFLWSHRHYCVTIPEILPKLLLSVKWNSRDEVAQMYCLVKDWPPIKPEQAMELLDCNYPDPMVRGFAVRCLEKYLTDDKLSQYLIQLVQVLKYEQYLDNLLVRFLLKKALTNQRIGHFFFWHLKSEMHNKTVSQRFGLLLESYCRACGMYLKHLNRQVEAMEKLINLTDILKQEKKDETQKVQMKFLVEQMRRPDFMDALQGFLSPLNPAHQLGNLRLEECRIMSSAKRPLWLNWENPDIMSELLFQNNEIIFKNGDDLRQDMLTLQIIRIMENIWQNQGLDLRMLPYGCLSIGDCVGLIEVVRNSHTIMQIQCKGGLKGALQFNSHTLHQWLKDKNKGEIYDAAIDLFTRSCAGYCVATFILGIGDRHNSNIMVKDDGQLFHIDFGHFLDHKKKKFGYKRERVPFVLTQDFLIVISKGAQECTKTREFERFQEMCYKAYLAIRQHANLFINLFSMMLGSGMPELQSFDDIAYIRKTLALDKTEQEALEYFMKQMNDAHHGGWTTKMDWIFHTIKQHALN

Nc1ncc(-c2nc(N3CCOCC3)nc(N3CCOCC3)n2)c(C(F)F)n1
growth inhibition (GI) (OVCAR-3 [1]): Active | CLH [2]: 4 µL/min | Ratio Ki [3]: 2 | Activity [4]: Non-Toxic | permeability [5]: 8.196 ×10⁻⁶ cm/s | t1/2 [6]: 3.208 h | IC50 (mTORC1): 0.061 µM | solubility thermodynamic at 24 h [7]: > 1 µg/mL | Activity (OVCAR-3 [8]): 397 mm3 | CLH [9]: 6.7 µL/min | t1/2 [10]: 3.528 h | Cmax [11]: 3282 ng/mL | t1/2 [12]: 5.775 h | NOAEL at 336 h [13]: 3.6 mg/kg | solubility thermodynamic at 24 h [14]: 13.6 µg/mL (≈ 34.5 µM) | MTD [15]: 6.3 mg/kg | AUC [16]: 4526 ng·h/mL | half-life [17]: 1.6 h | IC50 (Cytochrome P450 3A4): > 100 µM | CLH [18]: 7 µL/min | IC50 (Cytochrome P450 2D6): > 100 µM | Cmax [19]: 1020 ng/mL | half-life [20]: 1.6 h | CL/F [21]: 15.6 mL/min/kg | CLH [22]: 1.5 µL/min | Activity (Mus musculus [23]): Active | AUC [24]: 2757 ng·h/mL | Tmax [25]: 0.5 h | Tmax [26]: 0.5 h | NOAEL at 336 h [27]: 10 mg/kg | IC50 (Cytochrome P450 1A2): > 100 µM | IC50 (mTORC2): 0.017 µM | NOAEL at 336 h [28]: 2.4 mg/kg | AUC [29]: 10315 ng·h/mL | Kp [30]: 0.3 | Ki [31]: 0.033 µM | Activity (Mus musculus [32]): Active | Cmax [33]: 1810 ng/mL | half-life [34]: 1.7 h | IC50 (Cytochrome P450 2C19): > 100 µM | Tmax [35]: 1 h | t1/2 [36]: 8.67 h

Nc1ncc(-c2nc(N3CCOCC3)nc(N3[C@@H]4CC[C@H]3COC4)n2)c(C(F)F)n1
IC50 (mTORC1): 0.091 µM | Ki [37]: 0.0034 µM | IC50 (mTORC2): 0.073 µM | Ki [31]: 0.014 µM

C[C@@H]1COCCN1c1nc(-c2cnc(N)nc2C(F)F)nc(N2CCOCC2)n1
IC50 (mTORC1): 0.116 µM | Ki [37]: 0.0027 µM | IC50 (mTORC2): 0.064 µM | Ki [31]: 0.021 µM

Nc1ncc(-c2nc(N3CCOCC3)nc(N3C[C@H]4CC[C@@H](C3)O4)n2)c(C(F)F)n1
IC50 (mTORC1): 0.139 µM | Ki [37]: 0.0044 µM | IC50 (mTORC2): 0.084 µM | Ki [31]: 0.029 µM
